High-throughput results: PubChem BioAssay, Sanford-Burnham Center for Chemical Genomics
CXCR6 block: blocks human CXCR6 beta-arrestin recruitment; O00574; CHO-K1 PathHunter CXCR6 beta-arrestin, luminescence; AID 602244; actives 0.36% (n = 360,000); inhibition, % at 20 µM; in the data active = inhibition above about 34%, passing the limit was not always enough;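 also: antagonist mode with CXCL16 agonist at 10 nM final; 0% = 10 nM CXCL16 with DMSO and 100% = unstimulated wells without agonist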
Target sequence (O00574 whole entry, looked up): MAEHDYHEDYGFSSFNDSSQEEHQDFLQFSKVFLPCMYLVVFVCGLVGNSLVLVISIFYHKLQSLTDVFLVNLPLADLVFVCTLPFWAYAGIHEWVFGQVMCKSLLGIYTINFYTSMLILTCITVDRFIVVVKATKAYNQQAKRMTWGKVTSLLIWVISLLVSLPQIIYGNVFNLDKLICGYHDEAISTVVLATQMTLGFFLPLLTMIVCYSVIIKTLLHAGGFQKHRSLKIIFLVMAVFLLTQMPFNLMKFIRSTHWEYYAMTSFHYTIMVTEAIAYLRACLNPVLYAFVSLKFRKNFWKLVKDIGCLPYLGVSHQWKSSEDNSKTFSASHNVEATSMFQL
CCR6 antag: blocks CCL20-driven beta-arrestin recruitment at human CCR6; P51684; CHO-K1 CCR6 PathHunter beta-arrestin, luminescence, CCL20-stimulated; inhibition, % at 20 µM; actives 0.49% (n = 340,000);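 active = compounds whose inhibition of the agonist-driven luminescence signal at 20 µM reaches about 50%, limit read from the data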;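 also: cells stimulated with CCL20 at 14 nM final; plate controls were DMSO with CCL20 for no effect and DMSO without agonist for full effect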
APJ ag: agonists of human APJ apelin receptor; P35414; actives 0.11% (n = 330,000); activation, % at 20 µM; CHO-K1 APJ PathHunter beta-arrestin, luminescence; 0% DMSO wells, 100% apelin;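 active = activation more than six SD over the plate average, tested at 20 µM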;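 also: 0% = DMSO alone and 100% = apelin-13 at 10 nM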
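Test system: CHO-K1 APJ beta-arrestin complementation cell line. Amount: cell density 1000 per well. Controls: DMSO negative, 10 nM Apelin-13 positive. Signal: luminescent beta-gal fragment complementation, chemiluminescent substrate. Read-out basis: agonist-driven arrestin binding to APJ. Timing: compound stimulation 90 min at 25 °C, detection 60 min.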
APJ antag: APJ receptor antagonism. CHO-K1 APJ beta-arrestin complementation, luminescence. actives 0.32% (n = 330,000). inhibition, % at 20 µM;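 active = inhibition above about 40% at 20 µM, limit read from the data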;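 also: cells challenged with 10 nM apelin-13 agonist together with compound; plate controls were apelin-13 plus DMSO wells for no effect and DMSO wells lacking apelin-13 for full effect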
EBI2 block: blocks human EBI2 receptor beta-arrestin signaling; P32249; EBI2 beta-arrestin recruitment, luminescence, 7a,25-OHC stimulated; inhibition, % at 5 µM; actives 0.81% (n = 360,000); AID 651636; in the data active = inhibition above about 38%;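 also: enzyme fragment complementation signal reports receptor beta-arrestin coupling in cells; 0% = agonist plus DMSO wells and 100% = wells without agonist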
EBI2 antag conf: confirmation of human EBI2 receptor antagonists; EBI2 beta-arrestin luminescence, 7a,25-OHC antagonism; actives 29% (n = 2,400); inhibition, % at 5 µM; AID 651997; shares compounds with EBI2 block;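 active = inhibition of at least 50%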
EBI2 ag: counter-screen for EBI2 antagonists: EBI2 agonist activity. activation, % at 5 µM. shares compounds with EBI2 block. AID 652000. EBI2-expressing cells, agonist mode, luminescence, 60 min; 0% vehicle, 100% 7α,25-dihydroxycholesterol control. 2,400 tested, under 10 active;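 active = activation of at least 50%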
bGal cs: counter-screen for EBI2 antagonists: E. coli beta-galactosidase inhibition. shares compounds with EBI2 block. purified beta-galactosidase, luminescent Galacton Star, 15 min. inhibition, % at 5 µM. actives 1% (n = 2,400);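 active = replicate-average signal at least 3 plate SD below neutral wells, shown as high inhibition, flagging enzyme-inhibiting false positives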;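 also: 0% = DMSO wells with enzyme and 100% = wells lacking enzyme; higher means stronger loss of beta-gal luminescence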
* marks the source's active call; other numbers are inactive results. In the library only some 1.5% were active in any assay of this set; here they are far more common.

How did CCOc1ccc(-c2cn(-c3ccc(OC)cc3)c(SC)n2)cc1 do in these assays?
CXCR6 block: -1.3; CCR6 antag: 10.9; APJ ag: 1.1; APJ antag: -2.0; EBI2 block: 65.4*; EBI2 antag conf: 26.2; EBI2 ag: -1.2; bGal cs: -12.3

What do the screens show for `CC(=O)Oc1ccc(N2C(=O)C3C4C=CC(CO)(O4)C3C2=O)cc1` (configuration not stated)?
CXCR6 block: 17.1; CCR6 antag: -4.5; APJ ag: 4.4; APJ antag: 8.8; EBI2 block: -2.8

What do the screens show for `O=C(/C=C/c1ccc(OC(F)F)cc1)Nc1cccc(S(=O)(=O)NC2=NCCCCC2)c1`?
CXCR6 block: -1.3; CCR6 antag: 3.2; APJ ag: 8.4; APJ antag: -22.5; EBI2 block: 5.2

What do the screens show for `COc1cccc(COC(=O)C(Cc2ccccc2)NC(=O)c2ccco2)c1` (configuration not stated)?
CXCR6 block: -7.4; EBI2 block: 1.3

Results for Cc1ccc([N+](=O)[O-])cc1N(CC(=O)Nc1ccc(S(=O)(=O)Nc2cccc(C(F)(F)F)c2)cc1)S(C)(=O)=O ?
CXCR6 block: -8.8; CCR6 antag: 4.9; APJ ag: -0.3; APJ antag: -14.8; EBI2 block: 84.3*; EBI2 antag conf: 65.2*; EBI2 ag: 0.8; bGal cs: 3.7

How did COc1ccccc1Cn1c(/C=C/c2ccccc2)nc2ccccc21 do in these assays?
CXCR6 block: 20.7; CCR6 antag: 16.6; APJ ag: -1.4; APJ antag: 3.6; EBI2 block: 43.6

What do the screens show for `COc1ccc(/C=C/C(=O)NCC(=O)N/N=C/c2ccc(OC)cc2)cc1`?
CXCR6 block: -0.2; CCR6 antag: 8.9; APJ ag: -1.5; APJ antag: -1.5; EBI2 block: 62.0*; EBI2 antag conf: 44.5; EBI2 ag: 1.4; bGal cs: 0.3

What do the screens show for `Cc1cccc(OCC(=O)N2CCN(C(=O)c3ccc([N+](=O)[O-])cc3)CC2)c1`?
CXCR6 block: -7.6; CCR6 antag: 9.8; APJ ag: -1.6; APJ antag: 11.0; EBI2 block: 46.6*; EBI2 antag conf: 23.2; EBI2 ag: 0.4; bGal cs: 3.3

Results for CC(=O)c1cccc(NC(=O)c2ccc(OC3CSC3)cc2)c1 ?
CXCR6 block: -4.4; CCR6 antag: 0.0; APJ ag: -2.2; APJ antag: 10.9; EBI2 block: 13.0

Results for O=C(N/N=C/c1ccc(Cl)cc1Cl)c1cccc(F)c1 ?
CXCR6 block: 1.1; CCR6 antag: 7.7; APJ ag: -1.0; APJ antag: 4.4; EBI2 block: 44.6*; EBI2 antag conf: 40.6; EBI2 ag: 2.4; bGal cs: 3.0

How did CC(C)CNC(=S)NC(=O)c1ccc(F)cc1 do in these assays?
CXCR6 block: 0.0; CCR6 antag: 6.0; APJ ag: 5.9; APJ antag: -8.1; EBI2 block: -6.1

What do the screens show for `c1ccc(NC2=NCCN2CC2CCCCCC2)cc1`?
CXCR6 block: -3.6; CCR6 antag: 6.6; APJ ag: -0.1; APJ antag: 20.4; EBI2 block: -8.6

Results for COCCN(C(=O)COc1ccccc1C#N)c1c(N)n(Cc2ccccc2)c(=O)[nH]c1=O ?
CXCR6 block: 3.4; CCR6 antag: 8.3; APJ ag: -1.6; APJ antag: 23.4; EBI2 block: 4.6

How did CCOC(=O)C(Oc1ccc2c(-c3ccc(OC)cc3)cc(=O)oc2c1C)c1ccccc1 (configuration not stated) do in these assays?
CXCR6 block: 14.1; CCR6 antag: 25.4; APJ ag: -2.0; APJ antag: 14.4; EBI2 block: 35.9*; EBI2 antag conf: 31.8; EBI2 ag: -1.2; bGal cs: -19.9

What do the screens show for `CN(Cc1cccc(Cl)c1Cl)C(=O)c1cccc(S(=O)(=O)N2CCN(Cc3ccccc3)CC2)c1`?
CXCR6 block: -3.6; CCR6 antag: 8.3; APJ ag: 3.0; APJ antag: -9.9; EBI2 block: 53.5*; EBI2 antag conf: 18.0; EBI2 ag: 0.1; bGal cs: -14.2

Results for CC(C)C(=O)Nc1ccc(C(=O)NNC(=S)NC(=O)c2ccco2)cc1 ?
CXCR6 block: 6.0; CCR6 antag: 25.1; APJ ag: -2.5; APJ antag: 16.9; EBI2 block: 0.6

Results for O=C(NCCOc1ccccc1F)c1cc([N+](=O)[O-])ccc1N1CCOCC1 ?
CXCR6 block: -7.6; CCR6 antag: 2.6; APJ ag: -4.4; APJ antag: 16.4; EBI2 block: 24.1

Results for O=C(c1cc(-c2ccc(F)cc2)no1)N1CCN(Cc2ccc3c(c2)OCO3)CC1 ?
CXCR6 block: -10.1; CCR6 antag: 0.3; APJ ag: -4.5; APJ antag: 20.3; EBI2 block: 75.9*; EBI2 antag conf: 49.1; EBI2 ag: 0.9; bGal cs: 3.1

How did COc1ccc(-n2c(Cc3cccn3C)nnc2SCC(=O)Nc2cccc(C)c2C)cc1 do in these assays?
CXCR6 block: 5.0; CCR6 antag: 4.7; APJ ag: -3.2; APJ antag: 7.4; EBI2 block: 49.4*; EBI2 antag conf: 24.7; EBI2 ag: -1.8; bGal cs: -7.8

Results for COc1cc(/C=C2\CCC(C)C3=C(c4cc(OC)c(OC)c(OC)c4)C(C#N)=C(N)OC32)cc(OC)c1OC (configuration not stated) ?
CXCR6 block: 3.2; CCR6 antag: 17.2; EBI2 block: 45.0*; EBI2 antag conf: 20.4; EBI2 ag: 0.2; bGal cs: 9.7

How did O=C(CSc1nnc(-c2ccccc2)c(-c2ccccc2)n1)Nc1ncc(Cl)cc1Cl do in these assays?
CXCR6 block: -2.5; CCR6 antag: 7.7; APJ ag: 1.7; APJ antag: 10.8; EBI2 block: 6.5

How did Cc1ccc(Nc2ccc(N3CCN(c4ccc([N+](=O)[O-])cc4)CC3)nn2)cc1 do in these assays?
CXCR6 block: 5.3; CCR6 antag: 6.7; APJ ag: -0.2; APJ antag: 5.3; EBI2 block: 8.5

What do the screens show for `CC(=O)c1ccc(Nc2nc(-c3sc(C)nc3C)cs2)cc1`?
CXCR6 block: -7.1; EBI2 block: 51.3*; EBI2 antag conf: 38.4; EBI2 ag: 1.0; bGal cs: 11.1

Results for COC(=O)C(=Cc1ccc(OCc2ccc([N+](=O)[O-])cc2)c(OC)c1)C(=O)OC ?
CXCR6 block: 22.2; CCR6 antag: 40.4; APJ ag: -4.6; APJ antag: 8.9; EBI2 block: 57.4*; EBI2 antag conf: 66.6*; EBI2 ag: 1.5; bGal cs: 2.5
